Experimental data reported in ChEMBL document CHEMBL4152290, “1H-Benzo[d]imidazoles and 3,4-dihydroquinazolin-4-ones: Design, synthesis and antitubercular activity” (Eur J Med Chem, 2018).
Values after ≈ are worked out from the molar mass of the structure shown.

Assays:
[1] = Stability of the compound in PBS containing 10% DMSO at 37 degC measured immediately by HPLC analysis; type: physicochemical; conditions: read-out: Stability
[2] = Stability of the compound in PBS containing 10% DMSO at 25 degC measured after 48 hrs by HPLC analysis; type: physicochemical; conditions: buffer
[3] = Cytotoxicity against human HaCaT cells assessed as cell viability at 10 ug/ml after 72 hrs by neutral red uptake assay (reference value: 100%); type: cell-based; conditions: read-out: Activity
Method in brief: (§1)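 Seeding was 2×10^3/well for HepG2 and HaCat and 1×10^3/well for Vero. After 24 h, cells received 10 µg/mL final (2% DMSO) for 72 h at 37 °C, 5% CO2. They were washed with PBS, given neutral red 25 µg/mL in serum-free medium for 3 h, washed, and extracted 30 min with acetic acid/EtOH/water 1:50:49. A540 was read. Viability is relative to 2% DMSO controls; mean ± SEM, three experiments in triplicate.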

[4] = Stability of the compound in PBS containing 10% DMSO at 25 degC measured after 24 hrs by HPLC analysis; type: physicochemical; conditions: buffer
Danio rerio [5] = species: Danio rerio; assay: Cardiotoxicity in Zebrafish AB embryos assessed as heart beat rate at 3 uM measured at 2 days post fertilization by stereomicroscopic method (reference value: 128.7 to 146.3 bpm); type: organism-based; conditions: in vivo, 48 h
[6] = Stability of the compound in PBS containing 10% DMSO at 37 degC measured after 3 hrs by HPLC analysis; type: physicochemical; conditions: read-out: Stability
[7] = Stability of the compound in PBS containing 10% DMSO at 25 degC measured immediately by HPLC analysis; type: physicochemical; conditions: read-out: Stability
[8] = Selectivity index, ratio of cytotoxic concentration for human HaCaT cells by MTT assay to MIC for Mycobacterium tuberculosis H37Rv ATCC 27294; type: toxicity; conditions: read-out: Selectivity Index
[9] = Cytotoxicity against human HepG2 cells assessed as cell viability at 10 ug/ml after 72 hrs by MTT assay (reference value: 100%); type: cell-based; conditions: read-out: Activity
Method in brief: (§2)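 Cells were grown in DMEM with 10% heat-inactivated FBS and penicillin-streptomycin, seeded at 2×10^3/well (HepG2, HaCat) or 1×10^3/well (Vero), then left 24 h. Compound was applied at 10 µg/mL final (2% DMSO) for 72 h at 37 °C, 5% CO2. MTT 1 mg/mL was added for 3 h, formazan dissolved in DMSO, and A595 read. Viability is expressed relative to 2% DMSO wells; mean ± SEM, triplicates, three independent experiments.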

[10] = Selectivity index, ratio of cytotoxic concentration for human HepG2 cells by MTT assay to MIC for Mycobacterium tuberculosis H37Rv ATCC 27294; type: toxicity; conditions: read-out: Selectivity Index
[11] = Stability of the compound in PBS containing 10% DMSO at 25 degC measured after 12 hrs by HPLC analysis; type: physicochemical; conditions: buffer
[12] = Cytotoxicity against African green monkey Vero assessed as cell viability at 10 ug/ml after 72 hrs by neutral red uptake assay (reference value: 100%); type: cell-based; conditions: chlorocebus sabaeus, Vero cells; read-out: Activity; method in brief: as §1
[13] = Selectivity index, ratio of cytotoxic concentration for human HepG2 cells by neutral red uptake assay to MIC for Mycobacterium tuberculosis H37Rv ATCC 27294; type: toxicity; conditions: read-out: Selectivity Index
Danio rerio [14] = species: Danio rerio; assay: Cardiotoxicity in Zebrafish AB embryos assessed as heart beat rate at 20 uM measured at 2 days post fertilization by stereomicroscopic method (reference value: 128.7 to 146.3 bpm); type: organism-based; conditions: in vivo, 48 h
[15] = Stability of the compound in PBS containing 10% DMSO at 37 degC measured after 48 hrs by HPLC analysis; type: physicochemical; conditions: read-out: Stability
[16] = system: Mycobacterium tuberculosis; assay: Antitubercular activity against Mycobacterium tuberculosis H37Rv ATCC 27294 after 7 days by resazurin dye based assay; type: functional; conditions: H37Rv ATCC 27294, 168 h
Method in brief: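 Resazurin microtiter MIC in 7H9 with 10% ADC. Two-fold dilutions from 1 mg/mL DMSO stocks span 25.0–0.05, 10.0–0.02 or 0.02–0.0004 µg/mL, with 2.5% DMSO final. Inoculum is bead-declumped culture grown in 7H9/10% OADC/0.05% Tween 80, diluted to OD600 0.006. Plates run 7 days at 37 °C, then 0.01% resazurin for 48 h. MIC is the lowest concentration preventing the blue-to-pink change. Three independent tests.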

[17] = Stability of the compound in PBS containing 10% DMSO at 37 degC measured after 9 hrs by HPLC analysis; type: physicochemical; conditions: for remaining at 9 h: PBS containing 10% DMSO, read-out: Stability
[18] = Stability of the compound in PBS containing 10% DMSO at 25 degC measured after 9 hrs by HPLC analysis; type: physicochemical; conditions: buffer
[19] = Cytotoxicity against African green monkey Vero assessed as cell viability at 10 ug/ml after 72 hrs by MTT assay (reference value: 100%); type: cell-based; conditions: chlorocebus sabaeus, Vero cells; read-out: Activity; method in brief: as §2
[20] = Cytotoxicity against human HepG2 cells assessed as cell viability at 10 ug/ml after 72 hrs by neutral red uptake assay (reference value: 100%); type: cell-based; conditions: read-out: Activity; method in brief: as §1
[21] = Cytotoxicity against human HaCaT cells assessed as cell viability at 10 ug/ml after 72 hrs by MTT assay (reference value: 100%); type: cell-based; conditions: read-out: Activity; method in brief: as §2
Danio rerio [22] = species: Danio rerio; assay: Cardiotoxicity in Zebrafish AB embryos assessed as heart beat rate at 20 uM measured at 5 days post fertilization by stereomicroscopic method (reference value: 148.1 to 158.2 bpm); type: organism-based; conditions: in vivo, 120 h
Danio rerio [23] = species: Danio rerio; assay: Toxicity in Zebrafish AB embryos assessed as effect on larval survival rate at 3 to 20 uM; type: organism-based; conditions: in vivo
Method in brief: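 Wild-type AB zebrafish embryos are exposed from 2 hpf to 5 dpf at 3.0, 15.0 and 20.0 µM in fish water with 1% DMSO, at 28 °C on a 14/10 h light-dark cycle. Controls are fish water alone and 1% DMSO. Survival and hatching are checked daily under a stereomicroscope.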

Danio rerio [24] = species: Danio rerio; assay: Cardiotoxicity in Zebrafish AB embryos assessed as heart beat rate at 15 uM measured at 2 days post fertilization by stereomicroscopic method (reference value: 128.7 to 146.3 bpm); type: organism-based; conditions: in vivo, 48 h
Danio rerio [25] = species: Danio rerio; assay: Cardiotoxicity in Zebrafish AB embryos assessed as heart beat rate at 15 uM measured at 5 days post fertilization by stereomicroscopic method (reference value: 148.1 to 158.2 bpm); type: organism-based; conditions: in vivo, 120 h
Danio rerio [26] = species: Danio rerio; assay: Induction of neurological impairment in Zebrafish AB embryos assessed as alteration in locomotor activity by measuring swimming activity at 3 to 20 uM measured at 5 days post fertilization; type: organism-based; conditions: in vivo, 120 h
Method in brief: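 Larvae were exposed from 2 hpf in fish water with 1% DMSO. At 5 dpf each larva was placed singly in a well of water or treatment solution. After 1 min acclimation, it was video-tracked for 5 min at 15 positions/s, and distance travelled was scored.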

[27] = Selectivity index, ratio of cytotoxic concentration for African green monkey Vero cells by MTT assay to MIC for Mycobacterium tuberculosis H37Rv ATCC 27294; type: toxicity; conditions: read-out: Selectivity Index

Compound	remaining at 0 h [1]	Stability [2]	viability at 72 h, 10 ug/ml [3]	Stability [4]	Activity (Danio rerio [5])	remaining at 3 h [6]	remaining at 0 h [7]	selectivity ratio [8]	viability at 72 h, 10 ug/ml [9]	selectivity ratio [10]	Stability [11]	viability at 72 h, 10 ug/ml [12]	selectivity ratio [13]	Activity (Danio rerio [14])	remaining at 48 h [15]	MIC [16]	Stability [18]	viability at 72 h, 10 ug/ml [19]	viability at 72 h, 10 ug/ml [20]	viability at 72 h, 10 ug/ml [21]	also measured
O=C(CSc1nc2ccccc2c(=O)[nH]1)NC1CCCCC1	100%	126%	97%	109%	149.5 bpm	109%	100%	≤ 32	86%	≤ 32	101%	92%	≤ 32	155.7 bpm	111%	0.97 µM (≈ 0.308 µg/mL)	118%	90%	95%	100%	Stability ([17]; buffer, 9 h): 123%; Activity (Danio rerio [22]): 158.4 bpm; Activity (Danio rerio [23]): Non-Toxic; Activity (Danio rerio [24]): 155 bpm; Activity (Danio rerio [25]): 163 bpm; Activity (Danio rerio [26]): Non-Toxic; selectivity ratio [27]: ≤ 32
CC1CCC(NC(=O)CSc2nc3ccccc3c(=O)[nH]2)CC1 (configuration not stated)	100%	125%	94%	111%	122.3 bpm	80%	100%	≤ 32	89%	≤ 32	100%	95%	≤ 32	146.4 bpm	48%	0.24 µM (≈ 0.0795 µg/mL)	99%	84%	96%	95%	remaining at 9 h [17]: 69%; Activity (Danio rerio [22]): 152.2 bpm; Activity (Danio rerio [23]): Non-Toxic; Activity (Danio rerio [24]): 127.2 bpm; Activity (Danio rerio [25]): 150.3 bpm; Activity (Danio rerio [26]): Non-Toxic; selectivity ratio [27]: ≤ 32
CC1CCCCC1NC(=O)CSc1nc2ccccc2c(=O)[nH]1 (configuration not stated)	100%	142%	99%	138%	156.3 bpm	92%	100%	≤ 32	94%	≤ 32	137%	95%	≤ 32	153.9 bpm	80%	0.94 µM (≈ 0.312 µg/mL)	127%	102%	101%	100%	remaining at 9 h [17]: 71%; Activity (Danio rerio [22]): 160.6 bpm; Activity (Danio rerio [23]): Non-Toxic; Activity (Danio rerio [24]): 151.7 bpm; Activity (Danio rerio [25]): 163.4 bpm; Activity (Danio rerio [26]): Non-Toxic; selectivity ratio [27]: ≤ 32
C[C@H]1CC[C@H](NC(=O)CSc2nc3ccccc3c(=O)[nH]2)CC1	100%	20%	97%	26%	135.5 bpm	83%	100%	≤ 32	83%	≤ 32	47%	93%	≤ 32	150.2 bpm	50%	0.24 µM (≈ 0.0795 µg/mL)	64%	88%	97%	97%	remaining at 9 h [17]: 77%; Activity (Danio rerio [22]): 153.8 bpm; Activity (Danio rerio [23]): Non-Toxic; Activity (Danio rerio [24]): 134 bpm; Activity (Danio rerio [25]): 157.4 bpm; Activity (Danio rerio [26]): Non-Toxic; selectivity ratio [27]: ≤ 32
O=C(CSc1nc2ccccc2c(=O)[nH]1)NC1CCCCCC1	100%	123%	88%	122%	139.6 bpm	81%	100%	≤ 32	99%	≤ 32	92%	94%	≤ 32	148.4 bpm	71%	0.48 µM (≈ 0.159 µg/mL)	91%	91%	105%	100%	remaining at 9 h [17]: 68%; Activity (Danio rerio [22]): 153.8 bpm; Activity (Danio rerio [23]): Non-Toxic; Activity (Danio rerio [24]): 136.5 bpm; Activity (Danio rerio [25]): 160.4 bpm; Activity (Danio rerio [26]): Non-Toxic; selectivity ratio [27]: ≤ 32
CC1CCCC(NC(=O)CSc2nc3ccccc3c(=O)[nH]2)C1 (configuration not stated)	100%	95%	88%	100%	151.2 bpm	96%	100%	≤ 32	89%	≤ 32	102%	95%	≤ 32	152.2 bpm	98%	0.24 µM (≈ 0.0795 µg/mL)	100%	89%	95%	94%	remaining at 9 h [17]: 97%; Activity (Danio rerio [22]): 160.9 bpm; Activity (Danio rerio [23]): Non-Toxic; Activity (Danio rerio [24]): 151.7 bpm; Activity (Danio rerio [25]): 157.4 bpm; Activity (Danio rerio [26]): Non-Toxic; selectivity ratio [27]: ≤ 32
